ChEMBL document CHEMBL4033789, “Discovery of a New Four-Leaf Clover-Like Ligand as a Potent c-MYC Transcription Inhibitor Specifically Targeting the Promoter G-Quadruplex” (J Med Chem, 2018)
Activity calls are given as the source filed them. No cut-off for these calls is given here.

Tests used:
Homo sapiens [1] = species: Homo sapiens; test: Stabilization of c-Myc promoter G-quadruplex DNA in human Raji cells assessed as downregulation of exon 1 transcriptional level after 6 hrs by RT-PCR analysis; assay type: cell-based
Procedure, shortened: (§1)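 RAJI and CA46 cells treated 6 h over a concentration range; total RNA reverse-transcribed (oligo dT18, M-MLV, 42 °C 1 h then 85 °C 5 min); exon 1 and exon 2 amplified by real-time PCR with exon-specific primers, products run on 1% agarose gel; three repeats.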

SiHa [2] = test: Antiproliferative activity against human SiHa cells assessed as reduction in colony formation at 0.5 uM measured on day 8 by crystal violet-staining based assay; assay type: functional, cell-based
Procedure, shortened: (§2)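 Cells seeded at 300 per well in six-well plates, exposed to compound at 37 °C, 5% CO2, with drug-containing medium replaced every 2 days; after 8 days of culture, colonies fixed with methanol and stained with crystal violet.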

BJ = test: Antiproliferative activity against human BJ cells assessed as reduction in colony formation at 0.5 uM measured on day 8 by crystal violet-staining based assay; assay type: cell-based; procedure, shortened: as §2
[3] = Stabilization of RET G-quadruplex DNA in human SiHa cells assessed as effect on RET mRNA level at 1.25 to 5 uM fter 6 hrs by RT-PCR method; assay type: ADME, cell-based
Procedure, shortened: (§3)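 SiHa cells (2.0×10^5) dosed 6 h; total RNA reverse-transcribed with oligo dT18 primer and M-MLV (42 °C 1 h, 85 °C 5 min); PCR 95 °C 5 min then 30 cycles (95 °C 30 s, 58 °C 30 s, 72 °C 40 s); products checked on agarose gel.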

[4] = Binding affinity to c-KIT1 promoter G-quadruplex DNA (unknown origin) after 1 min by fluorescence titration method; assay type: ADME
Procedure, shortened: (§4)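 Oligonucleotide stock added stepwise to fixed-concentration compound in 10 mM Tris-HCl pH 7.2, 100 mM KCl; equilibrated ≥1 min after each addition, emission read with excitation at 350 nm. KD from fitting titration data to the Benesi–Hildebrand equation; 1:1 stoichiometry checked by Job plot.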

[5] = Binding affinity to 1 uM KRAS promoter G-quadruplex DNA (unknown origin) at 1 uM after 1 min by fluorescence spectroscopic analysis; assay type: ADME
Procedure, shortened: (§5)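 Fluorescence emission spectra of 1 µM compound mixed with 1 µM pre-annealed oligonucleotide (G-quadruplexes folded in 100 mM KCl by heating to 95 °C for 5 min, slow cooling), in Tris-HCl buffer.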

Homo sapiens [6] = species: Homo sapiens; test: Stabilization of c-Myc G-quadruplex DNA in human SiHa cells assessed as inhibition of c-Myc mRNA level at 1.25 to 5 uM after 6 hrs by RT-PCR method; assay type: cell-based; procedure, shortened: as §3
[7] = Binding affinity to up to 10 uM hybrid telomeric htg22 G-quadruplex DNA (unknown origin) at 1 uM after 1 min by fluorescence spectroscopic analysis; assay type: ADME; procedure, shortened: as §4
SiHa [8] = test: Antitumor activity against human SiHa cells xenografted in nude BALB/c mouse assessed as tumor growth inhibition at 5 mg,kg, ip administered every other day for 24 days; assay type: functional
Procedure, shortened: (§6)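 BALB/c nude mice (5 weeks old) given 1×10^7 SiHa cells subcutaneously in right flank; at ~50 mm3 tumor volume, randomized (10 per group) and dosed intraperitoneally every other day for 24 days; controls got equal-volume saline. Caliper volume as 1/2 × length × width2; tumors weighed at end; inhibition rate = (1 − mean treated tumor weight/mean control tumor weight) × 100%.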

SiHa [9] = test: Induction of apoptosis in human SiHa cells assessed as upregulation of cleaved PARP protein levels at 1.25 to 5 uM after 24 hrs by Western blot analysis relative to control; assay type: functional, cell-based
Procedure, shortened: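 SiHa cells (2.0×10^5 per well) treated 24 h, lysed at 4 °C for 30 min, supernatant cleared at 15,000 rpm; protein measured by BCA, 30 µg resolved on 10% SDS-PAGE, transferred to nitrocellulose, blocked in 5% milk/TBS-Tween 1 h, primary antibodies overnight at 4 °C, HRP secondaries 2 h at room temperature.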

[10] = Stabilization of hybrid telomeric htg22 G-quadruplex DNA (unknown origin) assessed as effect on melting temperature at 15 uM by circular dichroism spectroscopic assay; assay type: ADME
Procedure, shortened: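 CD melting of 3 µM annealed G-quadruplex with or without 15 µM ligand in 10 mM Tris-HCl pH 7.2 with 2 mM KCl (50 mM KCl for htg22 and HRAS); read every 5 °C over 25–95 °C, heating 1 °C/min.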

[11] = Binding affinity to up to 1 uM c-MYC promoter G-quadruplex pu22 DNA (unknown origin) after 1 min by fluorescence titration method; procedure, shortened: as §4
[12] = Stabilization of wild type c-Myc promoter G-quadruplex DNA (unknown origin) transfected in human SiHa cells co-expressing psiCHECK2 luciferase plasmid assessed as inhibition of gene transcription at 1.25 to 2.5 uM after 48 hrs by dual-luciferase reporter gene assay; assay type: cell-based
Procedure, shortened: (§7)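 SiHa cells transfected with psiCHECK2 carrying wild-type or mutant c-MYC promoter driving Renilla luciferase, firefly luciferase on same plasmid; compound added 4 h post-transfection, incubated further at 37 °C; Renilla signal normalized to firefly; three repeats, mean ± SEM.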

SiHa [13] = test: Antitumor activity against human SiHa cells xenografted in nude BALB/c mouse assessed as tumor growth inhibition at 20 mg,kg, ip administered every other day for 24 days; assay type: functional; procedure, shortened: as §6
SiHa [14] = test: Antitumor activity against human SiHa cells xenografted in nude BALB/c mouse assessed as tumor growth inhibition at 10 mg,kg, ip administered every other day for 24 days; assay type: functional; procedure, shortened: as §6
[15] = Binding affinity to 1 uM VEGF promoter G-quadruplex DNA (unknown origin) at 1 uM after 1 min by fluorescence spectroscopic analysis; assay type: ADME; procedure, shortened: as §5
SiHa [16] = test: Induction of cell cycle arrest in human SiHa cells assessed as accumulation at G0/G1 phase after 12 hrs by propidium iodide-staining based FACS analysis; assay type: functional
Procedure, shortened: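 SiHa cells treated 12 h, fixed in 70% ethanol at 4 °C overnight, stained with 50 µg/mL PI plus 75 KU/mL RNase A in PBS for 30 min in the dark at room temperature; flow cytometry, 1.6×10^4 events per sample, cell cycle distribution analyzed.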

[17] = Stabilization of c-Myc mutant promoter DNA (unknown origin) transfected in human SiHa cells assessed as reduction in gene transcription at 1.25 to 2.5 uM after 24 hrs by dual-luciferase reporter gene assay; assay type: cell-based; procedure, shortened: as §7
Mus musculus [18] = test: Toxicity in nude BALB/c mouse xenografted with human SiHa cells assessed as signs of distress at 5 to 20 mg/kg, ip administered every other day for 24 days; assay type: organism-based; conditions: in vivo, 576 h
Homo sapiens [19] = species: Homo sapiens; test: Stabilization of c-Myc promoter G-quadruplex DNA in human CA46 cells assessed as downregulation of exon 1 transcriptional level at 1.25 to 5 uM after 6 hrs by RT-PCR analysis; assay type: cell-based; procedure, shortened: as §1
Mus musculus [20] = test: Toxicity in nude BALB/c mouse xenografted with human SiHa cells assessed as body weight reduction at 5 to 20 mg/kg, ip administered every other day for 24 days; assay type: organism-based; conditions: in vivo, 576 h
Procedure, shortened: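 BALB/c nude mice, 5 weeks old, implanted subcutaneously in right flank with 1×10^7 SiHa cells; at ~50 mm3 tumor, 10 per group dosed ip every other day for 24 days, saline control; body weight measured daily, viscera weighed at sacrifice; mean ± SEM, Student's t test versus saline.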

SiHa [21] = test: Induction of apoptosis in human SiHa cells assessed as late apoptotic cells at 5 uM after 24 hrs by Annexin V-FITC/propidium iodide-staining based flow cytometric analysis; assay type: functional

Activity [3]: Not Active | Kd [4]: 800 nM | Activity [5]: Not Active | Activity [7]: Not Active | Activity [10]: Not Active | Kd [11]: 100 nM | Activity [15]: Not Active
Compound: CCn1c2ccccc2c2cc(-c3nc(-c4ccc(N5CCN(C)CC5)cc4)c(-c4ccc(N5CCN(C)CC5)cc4)n3-c3ccc(OC)cc3)ccc21
Activity (Homo sapiens [1]): Dose-dependent effect | Activity (SiHa [2]): Active | Activity (BJ): Non-Toxic | inhibition (Homo sapiens [6]): Active | TGI (SiHa [8]): 57% | Activity (SiHa [9]): Active | inhibition [12]: Active | TGI (SiHa [13]): 69% | TGI (SiHa [14]): 64% | Activity (SiHa [16]): Dose-dependent effect | Activity [17]: inactive | Activity (Mus musculus [18]): Non-Toxic | Activity (Homo sapiens [19]): Active | Activity (Mus musculus [20]): Non-Toxic | Activity (SiHa [21]): 52%
